# Measured values published in ChEMBL document CHEMBL1629660, “Pharmacodynamics of tigecycline against phenotypically diverse Staphylococcus aureus isolates in a murine thigh model” (Antimicrob Agents Chemother, 2009).
# Key:
# [1] = Plasma protein binding in mouse; assay type: ADME, cell-free; details: read-out: PPB (converted)
# [2] = AUC (0 to 24 hrs) in neutropenic ICR mouse infected with Staphylococcus aureus ATCC 29213 at 25 mg/kg, sc by HPLC; assay type: ADME, organism-based; set-up: time < 24 hr, dose 25 mg/kg, route subcutaneous; details: plasma
# How it was run: (§1)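 Neutropenic female ICR mice (cyclophosphamide 150 and 100 mg/kg ip, 4 days and 1 day before inoculation), both thighs inoculated im with ~10^7 CFU/ml of ATCC 29213. Single sc doses of 50, 25, 12.5 or 6.25 mg/kg. Cardiac blood taken from groups of six at 8–12 times over 0.5–24 h. Serum measured by HPLC (linear 0.05–5 µg/ml). Two-compartment fit by nonlinear least squares; AUC by trapezoidal rule.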
# [3] = Cmax in neutropenic ICR mouse infected with Staphylococcus aureus ATCC 29213 at 12.5 mg/kg, sc by HPLC; assay type: ADME, organism-based; set-up: dose 12.5 mg/kg, route subcutaneous; details: in vivo; how it was run: as §1
# [4] = fAUC/MIC in methicillin-sensitive Staphylococcus aureus ATCC 25923-infected neutropenic ICR mouse at 50% effective exposure index; assay type: functional
# [5] = AUC in neutropenic ICR mouse infected with Staphylococcus aureus ATCC 29213 at 6.25 to 50 mg/kg, sc; assay type: ADME, organism-based; set-up: dose 6.25-50 mg/kg, route subcutaneous; details: plasma; how it was run: as §1
# [6] = r2 for fCmax/MIC in community acquired methicillin-resistant Staphylococcus aureus isolate 156-infected neutropenic ICR mouse
# [7] = r2 for fAUC/MIC in methicillin-sensitive Staphylococcus aureus ATCC 25923-infected neutropenic ICR mouse
# [8] = fAUC/MIC in methicillin-sensitive Staphylococcus aureus ATCC 29213-infected neutropenic ICR mouse at 80% effective exposure index; assay type: functional
# How it was run: (§2)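 fT>MIC, fCmax/MIC and fAUC/MIC were built from the serum pharmacokinetics, protein binding, modal broth-microdilution MIC (triplicate, CLSI) and 24-h thigh CFU change. Each index was fit to a sigmoidal Emax model. EI50, EI80 and stasis exposures were taken from each isolate's curve.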
# [9] = Elimination half life in neutropenic ICR mouse infected with methicillin-sensitive Staphylococcus aureus ATCC 29213 at 50 mg/kg, sc by HPLC; assay type: ADME, organism-based; set-up: dose 50 mg/kg, route subcutaneous; details: in vivo, read-out: beta t1/2 (converted); how it was run: as §1
# [10] = Cmax in neutropenic ICR mouse infected with Staphylococcus aureus ATCC 29213 at 6.25 mg/kg, sc by HPLC; assay type: ADME, organism-based; set-up: dose 6.25 mg/kg, route subcutaneous; details: in vivo; how it was run: as §1
# [11] = Plasma protein binding in human; assay type: ADME, cell-free; details: read-out: PPB (converted)
# [12] = Protein binding in methicillin-sensitive Staphylococcus aureus ATCC 29213-infected neutropenic ICR mouse serum at 12.5 mg/kg, sc by HPLC; assay type: ADME, organism-based; set-up: dose 12.5 mg/kg, route subcutaneous; details: read-out: PB (converted)
# [13] = Protein binding in methicillin-sensitive Staphylococcus aureus ATCC 29213-infected neutropenic ICR mouse serum at 50 mg/kg, sc by HPLC; assay type: ADME, organism-based; set-up: dose 50 mg/kg, route subcutaneous; details: read-out: PB (converted)
# Staphylococcus aureus [14] = assay: Antimicrobial activity against community acquired methicillin-resistant Staphylococcus aureus isolate 156 infected in immunocompetent ICR mouse assessed as reduction in bacterial load at […] after 24 hrs; assay type: functional
# How it was run: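 Non-neutropenic ICR mice (no cyclophosphamide). Each thigh inoculated im with 0.1 ml of ~10^8 CFU/ml. Tigecycline given sc once daily at 1.56, 3.13, 6.25 or 12.5 mg/kg starting 2 h post-infection, 3 mice/group. Thighs harvested at 24 h, homogenized, plated on blood agar; log10 CFU change vs 0-h controls.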
# [15] = Cmax in neutropenic ICR mouse infected with Staphylococcus aureus ATCC 29213 at 25 mg/kg, sc by HPLC; assay type: ADME, organism-based; set-up: dose 25 mg/kg, route subcutaneous; details: in vivo; how it was run: as §1
# Staphylococcus aureus [16] = assay: Antimicrobial activity against Hospital-acquired methicillin-resistant Staphylococcus aureus isolate 56 by broth microdilution method; assay type: functional
# How it was run: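 Tigecycline MIC by CLSI broth microdilution, run in triplicate; modal MIC reported. Isolates stored at –80°C in double-strength skim milk and subcultured twice on Trypticase soy agar with 5% sheep blood before use.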
# Acinetobacter baumannii [17] = assay: Antimicrobial activity against carbapenem-intermediate,-resistant Acinetobacter baumannii assessed as decrease in bacterial count at 0.6 times of MIC after 24 hrs by time kill analysis; assay type: functional
# [18] = Cmax in neutropenic ICR mouse infected with Staphylococcus aureus ATCC 29213 at 50 mg/kg, sc by HPLC; assay type: ADME, organism-based; set-up: dose 50 mg/kg, route subcutaneous; details: in vivo; how it was run: as §1
# Acinetobacter baumannii [19] = assay: Antimicrobial activity against carbapenem-intermediate,-resistant Acinetobacter baumannii assessed as decrease in bacterial count at 0.8 times of MIC after 48 hrs by time kill analysis; assay type: functional
# Staphylococcus aureus [20] = assay: Antimicrobial activity against community-acquired methicillin-resistant Staphylococcus aureus isolate 156 infected in neutropenic ICR mouse assessed as decrease in bacterial density at 1.56 to 400 mg/kg, sc after 24 hrs; assay type: functional; details: dose mg/kg 1.56-400; route subcutaneous
# How it was run: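 Female ICR mice (~25 g) made neutropenic with cyclophosphamide 150 and 100 mg/kg ip, 4 and 1 days before infection. Each thigh inoculated im with 0.1 ml of ~10^7 CFU/ml from an overnight subculture. Tigecycline sc (0.2 ml) given 2 h later as single or multiple doses of 1.56–50 mg/kg, 1.56–400 mg/kg/day, 3 mice/group. Saline-injected controls. Thighs harvested at 24 h, homogenized in saline, plated on blood agar; log10 CFU change vs 0-h controls.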
# [21] = r2 of fCmax/MIC in community acquired methicillin-resistant Staphylococcus aureus isolate 147-infected neutropenic ICR mouse
# [22] = Tmax in neutropenic ICR mouse infected with Staphylococcus aureus ATCC 29213 at 6.25 mg/kg, sc by HPLC; assay type: ADME, organism-based; set-up: dose 6.25 mg/kg, route subcutaneous; details: in vivo; how it was run: as §1
# [23] = Tmax in neutropenic ICR mouse infected with Staphylococcus aureus ATCC 29213 at 25 mg/kg, sc by HPLC; assay type: ADME, organism-based; set-up: dose 25 mg/kg, route subcutaneous; details: in vivo; how it was run: as §1
# [24] = fAUC/MIC in community acquired methicillin-resistant Staphylococcus aureus isolate 147-infected neutropenic ICR mouse at 50% effective exposure index; assay type: functional
# How it was run: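 Single-dose serum PK in infected neutropenic mice (sc 6.25–50 mg/kg; HPLC; two-compartment fit; AUC by trapezoidal rule; lower doses simulated). Free fraction from ultrafiltration of spiked mouse serum, in triplicate. Free exposures divided by modal MIC and plotted against 24-h log10 CFU change with a sigmoidal Emax model; EI50, EI80 and stasis values read from the fitted curves.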
# [25] = Protein binding in methicillin-sensitive Staphylococcus aureus ATCC 29213-infected neutropenic ICR mouse serum at 25 mg/kg, sc by HPLC; assay type: ADME, organism-based; set-up: dose 25 mg/kg, route subcutaneous; details: read-out: PB (converted)
# [26] = r2 of fT>MIC in methicillin-sensitive Staphylococcus aureus ATCC 25923-infected neutropenic ICR mouse
# [27] = Protein binding in methicillin-sensitive Staphylococcus aureus ATCC 29213-infected neutropenic ICR mouse serum at 1.5 µg/ml by HPLC; details: read-out: PB (converted)
# [28] = fAUC/MIC in methicillin-sensitive Staphylococcus aureus ATCC 29213-infected neutropenic ICR mouse at 50% effective exposure index; assay type: functional; how it was run: as §2
# [29] = fAUC/MIC in methicillin-sensitive Staphylococcus aureus ATCC 29213-infected neutropenic ICR mouse at stasis dose; assay type: functional; how it was run: as §2
smiles,measurement,setting,value
CN(C)c1cc(NC(=O)CNC(C)(C)C)c(O)c2c1C[C@H]1C[C@H]3[C@H](N(C)C)C(O)=C(C(N)=O)C(=O)[C@@]3(O)C(O)=C1C2=O [TIGECYCLINE],fraction unbound,[1],0.188
same,AUC(0-t) at 24 h,[2],25200 ng·h/mL
same,Cmax,[3],2380 ng/mL
same,fAUC/MIC,[4],5
same,AUC,[5],1200 ng·h/mL
same,r2,[6],0.88
same,r2,[7],0.877
same,fAUC/MIC,[8],4.1
same,half-life,[9],442 min
same,Cmax,[10],1680 ng/mL
same,fraction unbound,[11],0.29
same,fraction unbound,[12],0.121
same,fraction unbound,[13],0.071
same,log10cfu,Staphylococcus aureus [14],1.9
same,Cmax,[15],5330 ng/mL
same,MIC,Staphylococcus aureus [16],0.5 µg/mL
same,log10cfu,Acinetobacter baumannii [17],1.5
same,Cmax,[18],12200 ng/mL
same,log10cfu,Acinetobacter baumannii [19],3.5
same,CFU,Staphylococcus aureus [20],1.5
same,r2,[21],0.892
same,Tmax,[22],4.8 min
same,Tmax,[23],31.8 min
same,fAUC/MIC,[24],1.5
same,fraction unbound,[25],0.075
same,r2,[26],0.872%
same,fraction unbound,[27],0.173
same,fAUC/MIC,[28],0.6
same,fAUC/MIC,[29],0.5
